Consider 6 compounds from ChEMBL document CHEMBL1126771, “Application of a conformationally restricted Phe-Leu dipeptide mimetic to the design of a combined inhibitor of angiotensin I-converting enzyme and neutral endopeptidase 24.11” (J Med Chem, 1993).

The target in one experiment is T1, Neprilysin (Rattus norvegicus, UniProt P07861).
T1 sequence (P07861 whole entry): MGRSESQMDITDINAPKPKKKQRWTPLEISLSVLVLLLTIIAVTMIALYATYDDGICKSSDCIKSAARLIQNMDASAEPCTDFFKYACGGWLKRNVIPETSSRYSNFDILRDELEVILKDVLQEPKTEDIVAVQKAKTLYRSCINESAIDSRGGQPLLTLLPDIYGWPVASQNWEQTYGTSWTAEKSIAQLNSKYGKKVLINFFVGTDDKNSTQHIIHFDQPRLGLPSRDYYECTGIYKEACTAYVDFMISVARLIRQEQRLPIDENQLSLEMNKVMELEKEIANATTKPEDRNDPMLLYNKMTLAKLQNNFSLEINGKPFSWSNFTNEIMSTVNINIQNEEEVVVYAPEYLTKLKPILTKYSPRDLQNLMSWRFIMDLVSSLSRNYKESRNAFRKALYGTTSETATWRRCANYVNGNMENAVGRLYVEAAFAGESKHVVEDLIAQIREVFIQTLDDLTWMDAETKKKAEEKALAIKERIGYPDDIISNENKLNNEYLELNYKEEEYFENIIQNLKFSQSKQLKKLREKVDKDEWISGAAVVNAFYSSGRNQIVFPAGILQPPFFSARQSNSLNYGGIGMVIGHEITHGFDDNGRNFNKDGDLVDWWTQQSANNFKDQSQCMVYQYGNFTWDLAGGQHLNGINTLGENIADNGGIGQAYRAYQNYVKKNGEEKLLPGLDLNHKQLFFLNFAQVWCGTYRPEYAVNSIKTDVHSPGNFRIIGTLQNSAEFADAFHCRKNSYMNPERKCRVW
Put plainly: Binding affinity of compound against rat kidney neutral endopeptidase (NEP) was determined. The method, boiled down:
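Rat kidney NEP. Fluorogenic assay using dansyl-D-Ala-Gly-(p-nitro)Phe-Gly-OH as substrate. Inhibitor solutions assayed for thiol content with Ellman's reagent immediately prior to testing.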

Experiment [1] concerns the target T2, Angiotensin-converting enzyme (Oryctolagus cuniculus, UniProt P12822).
T2 sequence (P12822 whole entry): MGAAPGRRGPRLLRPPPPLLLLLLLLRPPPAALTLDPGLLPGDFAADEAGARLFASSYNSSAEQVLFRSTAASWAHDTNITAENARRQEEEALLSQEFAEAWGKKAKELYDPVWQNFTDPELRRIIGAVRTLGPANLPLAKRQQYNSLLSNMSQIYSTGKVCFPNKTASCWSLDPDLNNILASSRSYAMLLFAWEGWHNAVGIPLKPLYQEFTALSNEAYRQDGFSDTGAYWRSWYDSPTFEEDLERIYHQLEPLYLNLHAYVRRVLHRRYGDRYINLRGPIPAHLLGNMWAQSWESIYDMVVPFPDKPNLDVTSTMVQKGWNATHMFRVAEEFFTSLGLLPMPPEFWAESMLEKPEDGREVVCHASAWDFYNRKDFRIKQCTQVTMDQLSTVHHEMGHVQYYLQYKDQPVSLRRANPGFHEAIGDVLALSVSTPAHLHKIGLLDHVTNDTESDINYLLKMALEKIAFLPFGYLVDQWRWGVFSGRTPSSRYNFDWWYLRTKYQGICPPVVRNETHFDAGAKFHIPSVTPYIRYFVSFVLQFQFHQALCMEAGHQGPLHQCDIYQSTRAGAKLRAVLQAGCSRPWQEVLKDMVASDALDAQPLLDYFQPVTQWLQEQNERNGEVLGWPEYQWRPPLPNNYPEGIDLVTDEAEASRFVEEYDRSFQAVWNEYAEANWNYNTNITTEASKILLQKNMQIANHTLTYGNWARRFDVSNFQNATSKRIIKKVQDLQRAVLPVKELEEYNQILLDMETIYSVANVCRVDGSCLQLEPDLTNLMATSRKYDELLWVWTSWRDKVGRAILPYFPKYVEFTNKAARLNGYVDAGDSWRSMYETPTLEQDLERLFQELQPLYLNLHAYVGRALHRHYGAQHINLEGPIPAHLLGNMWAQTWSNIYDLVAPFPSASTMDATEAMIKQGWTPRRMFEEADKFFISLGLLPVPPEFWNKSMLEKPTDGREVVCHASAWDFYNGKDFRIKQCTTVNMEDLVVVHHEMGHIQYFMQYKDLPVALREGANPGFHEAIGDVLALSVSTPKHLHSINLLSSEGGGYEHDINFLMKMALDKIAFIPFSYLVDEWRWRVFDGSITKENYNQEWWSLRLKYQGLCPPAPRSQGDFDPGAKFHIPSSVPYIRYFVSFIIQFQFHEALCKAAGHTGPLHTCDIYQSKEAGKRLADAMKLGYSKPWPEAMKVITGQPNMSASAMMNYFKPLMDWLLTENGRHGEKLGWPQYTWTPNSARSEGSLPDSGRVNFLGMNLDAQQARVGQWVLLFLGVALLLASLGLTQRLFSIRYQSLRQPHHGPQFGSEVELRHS
Put plainly: Binding affinity of compound against rabbit lung angiotensin I-converting enzyme (ACE) was determined. The method, boiled down:
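Rabbit lung ACE. Spectrophotometric assay with recrystallized (furylacryloyl)phenylalanyl-glycylglycine as substrate; colored contaminants removed beforehand. Thiol content of inhibitor solutions checked with Ellman's reagent just before testing.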

By Ki is commonly meant the equilibrium dissociation constant of an inhibitor or competing ligand from its target. Consider `O=C(NC1Cc2ccccc2C2CCC[C@H](C(=O)O)N2C1=O)C(S)Cc1ccccc1` (stereo in doubt; 11b), for which the Ki on Neprilysin was 0.07 nM; in experiment [1], 4.5 nM.
The corresponding values for `O=C(O)[C@H]1CCCC2c3ccccc3C[C@@H](CS)C(=O)N21` (stereo in doubt; 3) are > 300 nM and 2 nM.
The corresponding values for `O=C(NC1Cc2ccccc2C2CCC[C@H](C(=O)O)N2C1=O)C(S)Cc1ccccc1` (stereo in doubt) are 0.08 nM and 0.11 nM.
For `O=C(O)[C@H](CCc1ccccc1)N[C@@H]1Cc2ccccc2C2CCC[C@H](C(=O)O)N2C1=O` (some centres not stated), the Ki on Neprilysin is > 10000 nM; in experiment [1], 0.004 nM.
The corresponding values for `O=C(CS)N[C@@H]1Cc2ccccc2C2CCC[C@H](C(=O)O)N2C1=O` (some centres not stated) are 5 nM and 2 nM.
With `O=C(O)[C@H]1CCCC2c3ccccc3C[C@@H](CS)C(=O)N21` (stereo in doubt; 4), the figures for the Ki (at Neprilysin; in experiment [1]) were 45 nM and > 7 nM, respectively.
